Data reported in PubChem BioAssay.
Results filed as inconclusive are left out. The source made the active and inactive calls.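 How the source made its calls, unless noted: active means viability increase at or above a cutoff of the median across tested compounds plus 3 SD (cut at about 8.5% in these data, passing the limit was not always enough); inconclusive means some gains above the cutoff, reason not given; inactive means the rest.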

How the values were obtained:
[1] = S. cerevisiae growth inhibition in permissive medium (OD615), pilot counter-assay for S. cerevisiae lifespan shortening project, permissive growth control (AID 705;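 active means growth inhibition above 25% in both replicates, a cutoff set 3 SD above the mean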); conditions: OD615, 24 h, at 10 µM, hits give high values
Procedure, shortened: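 assay system = Saccharomyces cerevisiae strain carrying genetically modified DeaD replicative-lifespan system | technique = absorbance (optical density) at 615 nm | buffer or medium = permissive raffinose/galactose medium | timing = cells pre-grown 4 h, then 24 h compound exposure, 30 °C humidified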

[2] = S. cerevisiae growth inhibition in restrictive medium, OD615, pilot screen, restrictive growth control, yeast lifespan reduction project (AID 706;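 active means growth inhibition above a set limit, 3 SD over mean compound inhibition, in both replicates, cut at about 43% in these data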;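 further: modified DeaD lifespan yeast strain shifted to restrictive glucose medium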); conditions: OD615, 48 h, at 10 µM, hits give high values
Procedure, shortened: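 System: modified S. cerevisiae. Buffer or medium: CSMM-D glucose medium. Incubation: 4 h pre-growth plus 48 h compound exposure, 30 °C. Detection: absorbance (optical density) measured at 615 nm.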

[3] = doxorubicin toxicity protection in MRP-1 cells – H69AR cells, CellTiter-Glo, duplicate, MRP-1 activator project, pilot screen (AID 807); conditions: H69AR viability with doxorubicin, CellTiter-Glo luminescence; at 10 µM; hits give high values;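 further: compound pretreatment 18-22 h then 72 h combined with doxorubicin; 0% = doxorubicin alone and 100% = vehicle without doxorubicin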
[4] = viability of HCT116 without oncogenic beta-catenin – human colon tumor cells, pilot screen (AID 823;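 active means cell viability at or below a set limit in both duplicate runs, the limit being the all-compound median minus 4 SD, cut at about 23% in these data, passing the limit was not always enough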;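 further: 0% = wells killed by 20 µM Hyamine and 100% = untreated DMSO cell wells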); conditions: HCT116 beta-catenin knockout viability, CellTiter-Glo, 60 h; at 10 µM; hits give low values
[5] = viability of PTEN-null HCT116 cells – cell-based, HCT116 clonal line, CellTiter-Glo, pilot screen (AID 824;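 active means viability at or below 27.92% in each of two runs, the all-compound median minus 4 SD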;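 further: 0% = 20 µM Hyamine control and 100% = vehicle cell control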); conditions: HCT116 PTEN-deleted viability, 60 h, at 10 µM, hits give low values
[6] = RAM pathway blockade in budding yeast – dse1pr::URA3 reporter, 5-FOA selection, pilot screen (AID 869;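 active means inhibition over a set limit, the all-compound mean plus 3 SD, in both replicate runs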;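 further: 0% = DMSO wells with no growth and 100% = 10 µM 1-NA-PP1 with full growth; RAM network block rescues cells from 5-FOA so hits raise OD615 growth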); conditions: S. cerevisiae dse1pr::URA3 5-FOA growth, OD615, 2 d; at 10 µM; hits give high values; strain carries analog-sensitive mutant Cbk1 kinase
[7] = RAM signaling pathway blockade in yeast – S. cerevisiae, Pdr1DBD-CYC8 efflux-inhibited sensitized strain, primary screen (AID 1298;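 active means RAM network inhibition above 8.4% in each of two replicates, 3 SD over the compound average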;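 further: 0% = DMSO untreated cells without growth and 100% = 10 µM 1-NA-PP1 full growth; higher means more yeast growth rescued from 5-FOA killing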); conditions: S. cerevisiae cbk1-as DSE1-URA3 strain, 5-FOA growth OD615, 2 d; at 50 µM; hits give high values

COc1ccc(C2C(C(=O)N3CCOCC3)CCC(=O)N2c2cc(OC)c(OC)c(OC)c2)cc1 (stereo not given)
inactive: growth inhibition [1] -10.2% | growth inhibition [2] -12.3% | viability increase [3] -0.09% | viability [4] 99.7% | viability [5] 102% | inhibition [6] 0.705% | RAM network inhibition [7] 1.3%

O=C1c2ccccc2C(Nc2ccc3c(c2)OCCO3)N1c1ccc(Cl)cn1 (stereo not given)
inactive: growth inhibition [1] -12.2% | growth inhibition [2] 3.92% | viability increase [3] 1.76% | viability [4] 81.7% | viability [5] 75.2% | inhibition [6] 1.83% | RAM network inhibition [7] 9.61%

CCOC(=O)C1CCN(S(=O)(=O)c2ccc(OCC)cc2)CC1
inactive: growth inhibition [1] -6.07% | growth inhibition [2] -13.5% | viability increase [3] -2.24% | viability [4] 92% | viability [5] 94.4% | inhibition [6] 0.575% | RAM network inhibition [7] 6.62%

CCN(CC)CCN=C1CCCc2ccccc2N1
inactive: growth inhibition [1] -1.96% | growth inhibition [2] 5.53% | viability increase [3] -2.11% | viability [4] 86.9% | viability [5] 87% | inhibition [6] 2.3% | RAM network inhibition [7] 0.67%

O=C(Cn1c(N2CCN(c3ccccc3)CC2)nc2ccccc21)c1ccccc1
inactive: growth inhibition [1] -10.3% | growth inhibition [2] -9.96% | viability increase [3] -3.76% | viability [4] 84.3% | viability [5] 93.6% | inhibition [6] 2.6% | RAM network inhibition [7] 4.62%

CCOC(=O)N1CCN(C(=O)CN(c2cc(C(F)(F)F)ccc2Cl)S(C)(=O)=O)CC1
inactive: growth inhibition [1] 0.24% | growth inhibition [2] 9.28% | viability increase [3] -1.79% | viability [4] 103% | viability [5] 99% | inhibition [6] -0.91% | RAM network inhibition [7] -0.25%

COc1ccc(C)cc1NC(=O)c1cnc2scc(C)n2c1=O
inactive: growth inhibition [1] 9.45% | growth inhibition [2] -0.68% | viability increase [3] -5.49% | viability [4] 87.8% | viability [5] 84.8% | inhibition [6] 3.21% | RAM network inhibition [7] 3.95%

Cc1ccc(C(C(=O)NC2CCCC2)N2CCCCC2)cc1 (stereo not given)
inactive: growth inhibition [1] -2.54% | growth inhibition [2] -13.5% | viability increase [3] -1.32% | viability [4] 86.9% | viability [5] 90.6% | inhibition [6] 2.38% | RAM network inhibition [7] 5.61%

Brc1ccc(-c2nnc3sc(CNCc4ccc5c(c4)OCO5)cn23)cc1
inactive: growth inhibition [1] 5.46% | growth inhibition [2] 20.8% | viability increase [3] -0.67% | viability [4] 99.6% | viability [5] 99.8% | inhibition [6] 1.17% | RAM network inhibition [7] 1.64%

COC(=O)c1cc(NC2c3ccccc3C(=O)N2c2cccnc2)cc(C(=O)OC)c1 (stereo not given)
inactive: growth inhibition [1] -10.2% | growth inhibition [2] 0.875% | viability increase [3] -4.6% | viability [4] 90.6% | viability [5] 91.4% | inhibition [6] 1.27% | RAM network inhibition [7] 6.35%

COc1cc(C(=O)N2CCN(C(=O)c3ccco3)CC2)cc(OC)c1OC
inactive: growth inhibition [1] -7.33% | growth inhibition [2] -2.3% | viability increase [3] -0.58% | viability [4] 100% | viability [5] 97.5% | inhibition [6] 0.16% | RAM network inhibition [7] 6.85%

COc1ccccc1N1CCN(C(=O)CCCCn2c(=O)[nH]c3ccsc3c2=O)CC1
inactive: growth inhibition [1] -4.33% | growth inhibition [2] 7.52% | viability increase [3] -2.84% | viability [4] 94% | viability [5] 88.5% | inhibition [6] 2.13% | RAM network inhibition [7] 5.16%

Cc1nn(CCCC(=O)N2CCc3ccccc3C2)c(=O)c2cc3sccc3n12
inactive: growth inhibition [1] -4.89% | growth inhibition [2] -14.2% | viability increase [3] -1.17% | viability [4] 97% | viability [5] 88.1% | inhibition [6] 1.39% | RAM network inhibition [7] 0.42%

Nn1c(SCc2ccccc2)nnc1-c1ccco1
inactive: growth inhibition [1] -8.86% | growth inhibition [2] 3.38% | viability increase [3] -3.7% | viability [4] 99.2% | viability [5] 93% | inhibition [6] 0.67% | RAM network inhibition [7] -1.12%

O=C(CCNS(=O)(=O)c1cccc2nsnc12)NC1CCCc2ccccc21 (stereo not given)
inactive: growth inhibition [1] -9.18% | growth inhibition [2] -13.1% | viability increase [3] -4.33% | viability [4] 88.2% | viability [5] 90.3% | inhibition [6] 1.23% | RAM network inhibition [7] 0.26%
